One block for each molecule: values may come before it. Activity calls are given as the source filed them. The rule behind the calls is not given here.
How the values were obtained:
[1] = Antioxidant activity assessed as DPPH radical scavenging activity at 10 uM incubated for 20 mins; type: physicochemical
[2] = Antioxidant activity assessed as DPPH radical scavenging activity at 1 uM incubated for 20 mins; type: physicochemical
[3] = Antioxidant activity assessed as DPPH radical scavenging activity incubated for 20 mins; type: physicochemical
Summary of the method: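 DPPH (100 μM in ethanol) was mixed with sample at different concentrations and incubated 20 min at room temperature in the dark, then A517 was read. % scavenging was calculated against a water control. IC was reported as mean ± SEM, n = 3.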

[4] = Antioxidant activity assessed as DPPH radical scavenging activity at 100 uM incubated for 20 mins; type: physicochemical
Rattus norvegicus [5] = assay: Antidiabetic activity in streptozotocin/nicotinamide-induced Wistar rat model of diabetes assessed as plasma glucose variation at 50 mg/kg, ig measured at 7 hrs post dose by glucometric analysis (reference value: -5 +/- 8%); type: functional
Rattus norvegicus [6] = assay: Antidiabetic activity in streptozotocin/nicotinamide-induced Wistar rat model of diabetes assessed as plasma glucose variation at 50 mg/kg, ig measured at 5 hrs post dose by glucometric analysis (reference value: -2 +/- 6%); type: functional
Rattus norvegicus [7] = assay: Antidiabetic activity in streptozotocin/nicotinamide-induced Wistar rat model of diabetes assessed as plasma glucose variation at 50 mg/kg, ig measured at 1 hr post dose by glucometric analysis (reference value: 17 +/- 8%); type: functional
Rattus norvegicus [8] = assay: Antidiabetic activity in streptozotocin/nicotinamide-induced Wistar rat model of diabetes assessed as plasma glucose variation at 50 mg/kg, ig measured at 3 hrs post dose by glucometric analysis (reference value: -13 +/- 10%); type: functional
Rattus norvegicus [9] = assay: Antidiabetic activity in streptozotocin/nicotinamide-induced Wistar rat model of diabetes assessed as plasma glucose reduction at 50 mg/kg, ig measured at 1 to 7 hrs post dose by glucometric analysis; type: functional, organism-based

- Activity [1]: 14.52%
- Activity [2]: 3.06%
- IC50 [3]: 47.7 µM
- Activity [4]: 78.73%
Compound: COc1cc(/C=C/C(=O)O)ccc1O [FERULATE]

- IC50 [3]: 10.9 µM
Compound: Cc1c(C)c2c(c(C)c1O)CC[C@@](C)(CCC[C@H](C)CCC[C@H](C)CCCC(C)C)O2 [ALPHA-TOCOPHEROL]

- Activity [1]: 23.29%
- Activity [2]: 2.65%
- IC50 [3]: 35.8 µM
- Activity [4]: 90.61%
Compound: COc1cc(/C=C/C(=O)O)cc(OC)c1O [SINAPINATE]

Compound: Cc1c(C(=O)NN2CCCCC2)nn(-c2ccc(Cl)cc2Cl)c1-c1ccc(Cl)cc1 [RIMONABANT]
- Activity (Rattus norvegicus [5]): -39%
- Activity (Rattus norvegicus [6]): -30%
- Activity (Rattus norvegicus [7]): -30%
- Activity (Rattus norvegicus [8]): -21%

Compound: COc1ccc(Cl)cc1C(=O)NCCc1ccc(S(=O)(=O)NC(=O)NC2CCCCC2)cc1 [GLYBURIDE]
- Activity (Rattus norvegicus [5]): -31%
- Activity (Rattus norvegicus [6]): -31%
- Activity (Rattus norvegicus [7]): -4%
- Activity (Rattus norvegicus [8]): -31%

Compound: O=c1c(O)c(-c2ccc(O)c(O)c2)oc2cc(O)cc(O)c12 [QUERCETIN]
- IC50 [3]: 31.7 µM

Compound: COc1cc(/C=N/NC(=O)c2nn(-c3ccc(Cl)c(Cl)c3)c(-c3ccc(Cl)cc3)c2C)ccc1O
- Activity (Rattus norvegicus [9]): Active

— ChEMBL document CHEMBL3784970, “Synthesis and molecular docking of N'-arylidene-5-(4-chlorophenyl)-1-(3,4-dichlorophenyl)-4-methyl-1H-pyrazole-3-carbohydrazides as novel hypoglycemic and antioxidant dual agents” (Bioorg Med Chem, 2016)
